Source: PubChem BioAssay
HePTP inh: blocks human HePTP tyrosine phosphatase. P35236. 110,000 tested, 0.64% active. recombinant HePTP phosphatase activity, OD absorbance. inhibition, % at 20 µM; in the data active = inhibition above about 50%;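 also: plate controls were vehicle for no effect and reference inhibitor for full effect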
Target sequence (P35236 whole entry, looked up): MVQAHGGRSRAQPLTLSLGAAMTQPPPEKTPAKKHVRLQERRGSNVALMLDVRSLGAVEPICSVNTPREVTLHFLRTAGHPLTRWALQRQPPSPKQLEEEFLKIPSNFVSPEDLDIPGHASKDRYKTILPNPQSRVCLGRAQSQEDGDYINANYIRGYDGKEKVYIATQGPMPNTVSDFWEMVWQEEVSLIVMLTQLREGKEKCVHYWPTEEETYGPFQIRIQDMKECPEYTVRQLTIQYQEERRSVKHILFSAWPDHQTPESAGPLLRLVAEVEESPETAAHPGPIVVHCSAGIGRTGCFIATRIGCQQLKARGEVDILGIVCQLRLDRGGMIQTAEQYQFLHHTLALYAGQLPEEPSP
MMP13 inh: MMP13 (human) collagenase inhibition; inhibition, % at 4 µM; MMP-13 fTHP FRET cleavage, Mca fluorescence; AID 570; 65,000 tested, 0.07% active;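 active = inhibition above the mean of compound-free control plate wells plus 3 SD, cut at about 14% in these data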;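 also: 0% = DMSO wells and 100% = wells with reference MMP-13 inhibitor after basal subtraction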
E coli WT exp: E. coli BW25113 growth inhibition, expanded screen. OD600 absorbance. growth inhibition, % at 100 µM. 98,000 tested, 0.15% active. AID 710;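 active = growth inhibition above about 50% at one test dose, limit read from the data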;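 also: growth measured after 20 h incubation at 37 °C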
tolC growth inh: E. coli tolC mutant growth inhibition | growth inhibition, % at 10 µM (by protocol) | 65,000 tested, 2.2% active | E. coli BW25113 tolC mutant growth, OD615;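 active = growth inhibition at or above a cutoff equal to the mean over every tested compound plus 3 SD, cut at about 60% in these data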;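 also: growth measured after 20 h incubation at 37 °C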
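signal = optical density read at 615 nm | test system = E. coli ΔtolC::kan strain BW25113 | timing = 20 h compound exposure of bacteria at 37 °C | buffer or medium = LB medium plus 50 µg/mL kanamycin | compound dosing = 10 µM final, single dose | evaluation = % inhibition of E. coli growth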
E coli RNAP: Escherichia coli RNA polymerase inhibition; inhibition, %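 (tested at 10 µM)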; E. coli RNA polymerase, fluorescence transcription assay; AID 559; 62,000 tested, 0.2% active; in the data active = inhibition above about 20%;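 also: 0% = enzyme without compound and 100% = no enzyme blank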
AP ELISA ortho: alternative pathway complement inhibition, orthogonal assay; Human serum alternative complement pathway, LPS-coated ELISA, C3 deposition; tested in compound mixtures; inhibition, % at 5 µM; 62,000 tested, 0.08% active;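 active = inhibition above 30% in each of the two pooled mixtures holding the compound, so the lower value exceeds 30%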;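 also: 0% = serum in Mg-EGTA without compound and 100% = EDTA serum blank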
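Assay system: Human serum alternative complement pathway, C3 deposition on LPS-coated wells | Incubation: 1 h serum-compound exposure at 37 °C | Doses: 5 µM per compound in ten-compound mixtures | Read-out: Percent inhibition | Technique: ELISA with HRP anti-human C3 antibody, TMB substrate, absorbance 450 nm | Replication: Two pool placements per compound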
* hit, by the source's call; ! = not confirmed by another sample. The entries come from a sample that favours hits as a whole.

For CCc1c(C#N)c(SCCC(=O)Nc2ccc(OC)cc2)nc2c1C(=O)CC(C)(C)C2 the results were E coli WT exp -12.
Screening CN(C)c1ccc(C2C=C(c3ccc(Cl)cc3OC(F)F)Nc3ncnn32)cc1 (stereo unspecified) returned HePTP inh 2, MMP13 inh -5, E coli WT exp -10, tolC growth inh 96*, E coli RNAP -1 and AP ELISA ortho 19.
Clc1ccc(OCCCc2nc(-c3cccnc3)no2)c(Cl)c1 was read as HePTP inh 3, MMP13 inh 1, E coli WT exp 9, tolC growth inh 95*, E coli RNAP 16 and AP ELISA ortho -8.
Cc1ccc(-n2ncnc2-c2ccccc2Cl)cc1Cl was read as HePTP inh 8.
For O=S1(=O)Nc2c(ccc3cccnc23)-c2ccccc21 the results were HePTP inh 1, MMP13 inh 5, E coli WT exp 80*, tolC growth inh 100*, E coli RNAP 10 and AP ELISA ortho -1.
Screening COC(=O)C1=C(C)N(C)C(C)=C(C(=O)OC)C1c1ccsc1 returned HePTP inh 105*!, MMP13 inh 6, E coli WT exp 2, tolC growth inh 12, E coli RNAP -4 and AP ELISA ortho -2.
For CCc1nnc(N2CCN(c3ncnc4c3oc3ccccc34)CC2)s1 the results were HePTP inh 8, MMP13 inh 6, E coli WT exp -4, tolC growth inh 32, E coli RNAP 3 and AP ELISA ortho 5.
For CCC(c1nnnn1Cc1ccco1)N1CCN(c2cc(Cl)ccc2C)CC1 (stereo unspecified) the results were HePTP inh 0, MMP13 inh -2, E coli WT exp -10, tolC growth inh 43 and AP ELISA ortho -4.
For CCN(CC)S(=O)(=O)c1ccc(C(C)(C)C)cc1 the results were HePTP inh 5.
`COc1ccccc1N1CCN(C(=O)Cc2cccs2)CC1` gave HePTP inh 10, MMP13 inh 2, E coli WT exp 3, tolC growth inh 1, E coli RNAP -9 and AP ELISA ortho 15.
Screening c1ccc(-c2nnc(-c3ccccn3)nc2-c2ccccc2)cc1 returned HePTP inh 0.
`CCOc1ccc(NC(=O)C2=C(C)NC(=O)NC2c2ccc(O)c(OC)c2)cc1` (stereo unspecified) gave HePTP inh 8.
Cc1ccc2nc(-c3ccc(NC(=O)c4ccccc4-c4ccccc4C(=O)O)cc3)sc2c1 was read as HePTP inh 10.
CCSCC1COC(c2cccn2Cc2ccc(C)cc2)=N1 (stereo unspecified) was read as HePTP inh 8, MMP13 inh 2, E coli WT exp 2, tolC growth inh 61*, E coli RNAP 13 and AP ELISA ortho 7.
Cc1cccc2cc(CN(Cc3ccco3)C(=O)NC3CCCCC3)c(=O)[nH]c12 was read as HePTP inh 4, MMP13 inh -2, E coli WT exp -7, tolC growth inh 64*, E coli RNAP 2 and AP ELISA ortho 21.
`COc1ccc(NS(=O)(=O)c2ccc3oc4ccccc4c3c2)cn1` gave HePTP inh 3, MMP13 inh 1, E coli WT exp -4, tolC growth inh 100*, E coli RNAP 4 and AP ELISA ortho 6.
For COc1ccc(-n2cnc3cc(NCc4cccs4)ccc32)cc1 the results were HePTP inh 6, MMP13 inh -13, E coli WT exp -12, tolC growth inh 98* and AP ELISA ortho 26.
Screening COc1ccc(-c2nnc3n2N=C(c2ccccc2)CS3)cc1OC returned HePTP inh 3, MMP13 inh 4, tolC growth inh 9, E coli RNAP 6 and AP ELISA ortho 0.
Screening COc1cc(Cc2cnc(N)nc2N)cc(OC)c1OC returned HePTP inh 6, MMP13 inh 4, E coli WT exp 100*, tolC growth inh 97*, E coli RNAP 9 and AP ELISA ortho 9.
Screening C=CCc1cc(C)ccc1OCC(O)CN1CCN(c2ccccc2)CC1 (stereo unspecified) returned HePTP inh -17, MMP13 inh -2, E coli WT exp 14, tolC growth inh 67*, E coli RNAP -1 and AP ELISA ortho 20.
Screening CC(Nc1ccc(Br)cn1)c1cc(Cl)ccc1O (stereo unspecified) returned HePTP inh -4, MMP13 inh 1, E coli WT exp 20, tolC growth inh 100*, E coli RNAP 8 and AP ELISA ortho -2.
O=C(O)CCN1C(=O)/C(=C2\C(=O)N(Cc3ccccc3Cl)c3ccccc32)SC1=S was read as HePTP inh 102*.
Cc1cccc(-n2ncc3c(N(C)C4CCCCC4)ncnc32)c1 was read as HePTP inh 9, MMP13 inh 1, tolC growth inh 94*, E coli RNAP -4 and AP ELISA ortho 7.
O=C(c1nn2c(C(F)(F)F)cc(-c3ccc(Br)cc3)nc2c1Cl)N1CCOCC1 was read as HePTP inh 6.
`COC(=O)c1ccc(C(=O)OC)c(NC(=O)c2cc(Cl)ccc2Cl)c1` gave HePTP inh 102*.
`O=C(CSCc1cccc(Br)c1)Nc1cccc2cccnc12` gave HePTP inh 4.
